Rows were chosen to be rich in hits. Some 4.5% of all compounds tested hit in one or more screens of this group.
GPR7 antagonist = human neuropeptides B/W receptor 1 antagonism. inhibition, % at 4.4 µM. P48145. 1.1% of 290,000 active. GPR7-expressing cells, fluorescence antagonist assay; in the data active = inhibition above about 16%, passing the limit was not always enough;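 also: cells stimulated with the agonist NPW; 0% = agonist with vehicle and 100% = vehicle without agonist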
Target sequence (P48145 whole entry, looked up): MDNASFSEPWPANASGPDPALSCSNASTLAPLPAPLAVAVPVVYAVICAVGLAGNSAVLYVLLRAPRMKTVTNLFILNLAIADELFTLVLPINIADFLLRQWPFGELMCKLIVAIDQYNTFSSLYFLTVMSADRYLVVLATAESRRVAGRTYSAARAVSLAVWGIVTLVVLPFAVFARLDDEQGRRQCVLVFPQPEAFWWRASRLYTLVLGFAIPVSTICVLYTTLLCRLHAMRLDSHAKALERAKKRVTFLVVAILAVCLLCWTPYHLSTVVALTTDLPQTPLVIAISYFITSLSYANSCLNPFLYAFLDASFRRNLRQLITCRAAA
TAAR1 agonist = agonists of human TAAR1; Q96RJ0; CHO RD-HGA16 TAAR1, Fluo-8 calcium fluorescence; vehicle wells 0%, saturating PEA agonist 100%; activation, % at 3 µM; 0.99% of 360,000 active; AID 624467;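 active = activation above the mean activation of all test compounds in the run plus 3 SD, cut at about 38% in these data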
Target sequence (Q96RJ0 whole entry, looked up): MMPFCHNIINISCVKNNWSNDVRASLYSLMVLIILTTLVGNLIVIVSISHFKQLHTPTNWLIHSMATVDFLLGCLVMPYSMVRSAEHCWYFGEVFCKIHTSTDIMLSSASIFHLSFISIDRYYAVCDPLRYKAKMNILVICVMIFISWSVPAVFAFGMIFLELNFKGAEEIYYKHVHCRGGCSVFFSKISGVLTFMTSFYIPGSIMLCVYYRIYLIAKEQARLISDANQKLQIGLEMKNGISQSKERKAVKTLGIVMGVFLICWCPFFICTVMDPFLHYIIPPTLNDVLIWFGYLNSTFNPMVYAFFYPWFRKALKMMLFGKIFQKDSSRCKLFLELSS
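System: CHO RD-HGA16 cells carrying human TAAR1 plus Gα16; Incubation: 17-24 h seeding, 75 min 37 °C dye, 30 min RT; Measured by: Fluo-8 fluorescence, 5 s baseline then 140 s kinetic read; Control set: DMSO and PEA EC100; Replication: single well for each compound.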
CHO parental Ca = counter-screen: ATP calcium response change in parental CHO cells. 0.63% of 330,000 active. inhibition, % at 5.6 µM. parental CHO-K1, ATP-induced calcium, Fluo-8 fluorescence;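 active = inhibition above that plate's mean sample inhibition plus 3 SD, cut at about 26% in these data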;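 also: 0% = ATP-challenged DMSO wells and 100% = DMSO wells without ATP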
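Test system: untransfected parental CHO cell line; also added: ATP stimulus; dosing: 5.6 µM, single dose; signal: calcium-sensitive Fluo-8 fluorescence; measure: percent inhibition of ATP-evoked calcium rise, normalized to controls; benchmarks: low control ATP plus DMSO, high control DMSO only; replication: one well per compound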
OX1R antag-1 = OX1R (human) antagonism; AID 485270; OX1R-expressing cells, FRET antagonist read-out; 1.8% of 330,000 active; O43613; inhibition, % at 6.6 µM; in the data active = inhibition mostly above about 38%, no sharp cut-off; inactive = mostly below about 40%;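 also: 0% = agonist challenge alone and 100% = reference antagonist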
TAAR1 antagonist = antagonists of human TAAR1; inhibition, % at 3 µM; CHO RD-HGA16 TAAR1, Fluo-8 calcium fluorescence, antagonist; 1.5% of 360,000 active;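 active = inhibition above a per-plate cutoff, the mean inhibition of test compounds on that plate plus 3 SD, cut at about 49% in these data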;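 also: 0% = DMSO plus EC80 beta-PEA response and 100% = DMSO alone without agonist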
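Test system – hTAAR1-expressing CHO RD-HGA16 cells, Gα16-coupled · Reagent – β-PEA at EC80 concentration, post-compound challenge · Compound dosing – 3 µM, single point · Timing – 140 s kinetic read after compound, 140 s after agonist · Detection – Fluo-8 intracellular calcium dye fluorescence, real-time kinetic reads · Control set – DMSO and EC80 PEA controls · Repeats – n of 1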
OX1R antag-2 = human HCRTR1 antagonism. 0.43% of 330,000 active. inhibition, % at 5 µM. CHO/OX1R cells, Fluo-8 calcium fluorescence, orexin A. O43613. AID 434989;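 active = inhibition above its plate's threshold, mean inhibition of all tested compounds on the plate plus 3 SD, cut at about 37% in these data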;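 also: 0% = orexin A challenge wells and 100% = SB-334867-A antagonist wells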
Numbers without * were called inactive.

Cc1cc(C)c[n+](-c2[nH]c(=O)sc2/C=N/N=C(\[O-])c2cccnc2)c1 was read as GPR7 antagonist -3, TAAR1 agonist 3, CHO parental Ca 13, OX1R antag-1 19, TAAR1 antagonist -26 and OX1R antag-2 -16.
For O=C(NCc1ccccc1Cl)c1ccc(S(=O)(=O)N2CCCC2)cc1 the results were TAAR1 agonist -3, CHO parental Ca -10, OX1R antag-1 11, TAAR1 antagonist 12 and OX1R antag-2 -18.
`CC(C)c1cc(C(=O)NCc2ccc(F)cc2)c(N)s1` gave TAAR1 agonist -1 and TAAR1 antagonist -9.
`Cc1ccccc1NC(=S)NCCc1ccccn1` gave GPR7 antagonist -3, TAAR1 agonist 60*, CHO parental Ca -2, OX1R antag-1 4, TAAR1 antagonist -2 and OX1R antag-2 -16.
For CC(=O)OC[C@H]1O[C@@H](Oc2cc3ccc(=O)oc3cc2OC(C)=O)[C@H](OC(C)=O)[C@@H](OC(C)=O)[C@@H]1OC(C)=O the results were TAAR1 agonist 2 and TAAR1 antagonist 14.
For CC(C)c1cc(C(=O)Nc2cc(Cl)ccc2O)no1 the results were GPR7 antagonist 18, TAAR1 agonist 0, CHO parental Ca -9, OX1R antag-1 13, TAAR1 antagonist 17 and OX1R antag-2 -15.
Screening O=C(NCCCn1ccnc1)C1CCN(S(=O)(=O)c2cc([N+](=O)[O-])ccc2Cl)CC1 returned TAAR1 agonist 2, CHO parental Ca -6, OX1R antag-1 32, TAAR1 antagonist -1 and OX1R antag-2 5.
Screening CCCNCc1cc(Br)ccc1OCC(=O)NCCc1ccccc1 returned GPR7 antagonist 12, TAAR1 agonist 6, CHO parental Ca -9, OX1R antag-1 15, TAAR1 antagonist 11 and OX1R antag-2 -20.
O=C(NC(Nc1nc2ccc([N+](=O)[O-])cc2s1)(C(F)(F)F)C(F)(F)F)c1ccccc1Cl was read as GPR7 antagonist 43*, TAAR1 agonist 7, CHO parental Ca 33*, OX1R antag-1 90*, TAAR1 antagonist 55* and OX1R antag-2 25.
Screening Nc1[nH]c(=O)ncc1-c1ccc([N+](=O)[O-])cc1 returned TAAR1 agonist 2 and TAAR1 antagonist -11.
Screening CCOC(=O)N1CCN(CCC(=O)c2ccc(Cl)cc2)CC1 returned GPR7 antagonist -6, TAAR1 agonist 37*, CHO parental Ca -9, OX1R antag-1 38, TAAR1 antagonist -6 and OX1R antag-2 -6.
`Cc1ccc(S(=O)(=O)N2CC3(O)CN(C(=O)OC(C)C)N(C(=O)OC(C)C)CC3(OC(=O)NC3CCCC3)C2)cc1` (stereo not drawn) gave TAAR1 agonist 6 and TAAR1 antagonist 49*.
Screening CCOC(=O)C1(C)CCCN(C(=O)c2c(F)cccc2F)C1 (stereo not drawn) returned TAAR1 agonist 1 and TAAR1 antagonist -6.
For Cc1nc(SCc2nc3c(O)cccc3[nH]2)c2oc3ccccc3c2n1 the results were TAAR1 agonist 9, CHO parental Ca -12, OX1R antag-1 25, TAAR1 antagonist 25 and OX1R antag-2 -11.
Screening COC(=O)c1ccc(OCC2c3cc(OC)c(OC)cc3CCN2C(=O)c2ccco2)cc1 (stereo not drawn) returned GPR7 antagonist 16, TAAR1 agonist 15, CHO parental Ca -8, OX1R antag-1 14, TAAR1 antagonist 61* and OX1R antag-2 -16.
CC(=O)Nc1ccc(S[C@@H](CCN2CC[C@H](C(C)(C)C)CCC2=O)c2ccccc2)cc1 was read as TAAR1 agonist 17, CHO parental Ca -22, OX1R antag-1 10, TAAR1 antagonist 49* and OX1R antag-2 -15.
`CCN=C1NC(CCc2ccccc2)C(C(=O)OC)=C(C)N1Cc1ccccc1C(F)(F)F` (stereo not drawn) gave TAAR1 agonist 10 and TAAR1 antagonist -11.
`Cc1nnc(SCc2ccc(C(=O)O)cc2)s1` gave GPR7 antagonist -1, TAAR1 agonist 4, CHO parental Ca -7, OX1R antag-1 15, TAAR1 antagonist -22 and OX1R antag-2 -15.
Screening O=C1C(C=Nc2ccccc2O)=C(O)c2ccccc21 returned GPR7 antagonist 15, TAAR1 agonist 8, CHO parental Ca -17, OX1R antag-1 59*, TAAR1 antagonist 18 and OX1R antag-2 6.
For COc1ccc(CCNC(=O)c2ccc3c(c2)N(Cc2ccc(F)cc2)CCS3)c(OC)c1 the results were GPR7 antagonist 9, TAAR1 agonist 16, CHO parental Ca -1, OX1R antag-1 46*, TAAR1 antagonist 0 and OX1R antag-2 -12.
Screening O=C1OC(Nc2cc(Br)cc3cccnc23)c2ccccc21 (stereo not drawn) returned GPR7 antagonist -8, TAAR1 agonist 5, CHO parental Ca 4, OX1R antag-1 62*, TAAR1 antagonist -21 and OX1R antag-2 -6.
For CCN1C(=O)/C(=C/C=C2/SCCN2C)SC1=S the results were GPR7 antagonist 1, TAAR1 agonist 39*, CHO parental Ca -7, OX1R antag-1 28, TAAR1 antagonist 7 and OX1R antag-2 -4.
For c1ccc(C[n+]2csc3ccccc32)cc1 the results were GPR7 antagonist 12, TAAR1 agonist 20, CHO parental Ca 29*, OX1R antag-1 8, TAAR1 antagonist -5 and OX1R antag-2 1.
O=C(Nc1ccc(OC(F)(F)F)cc1)Nc1cccc([N+](=O)[O-])c1 was read as GPR7 antagonist 43*, TAAR1 agonist 11, CHO parental Ca 73*, OX1R antag-1 79*, TAAR1 antagonist 53* and OX1R antag-2 36.
For O=C(Nc1cccc([N+](=O)[O-])c1)c1ccncc1 the results were GPR7 antagonist -11, TAAR1 agonist 0, CHO parental Ca -7, OX1R antag-1 66*, TAAR1 antagonist -23 and OX1R antag-2 0.
CC(C)c1[nH]nc2c1C(c1cccc(C(F)(F)F)c1)N(c1ccccc1)C2=O (stereo not drawn) was read as TAAR1 agonist 0 and TAAR1 antagonist -63.
Screening COC(=O)c1c(NC(=O)c2ccco2)sc(C)c1C returned GPR7 antagonist -14, TAAR1 agonist 4, CHO parental Ca -27, OX1R antag-1 59*, TAAR1 antagonist 2 and OX1R antag-2 -5.

Compound activity: PubChem BioAssay, The Scripps Research Institute Molecular Screening Center
